Published values of several laboratories.
Protocols differ between the studies behind these lines.
Target: Mitogen-activated protein kinase kinase kinase 10 (MAP3K10, Homo sapiens, UniProt Q02779)

| SMILES | test | conditions | measurement | value |
| --- | --- | --- | --- | --- |
| CCCCNc1ncc2c(-c3ccc(F)cc3)nn(C[C@H]3CC[C@H](N)CC3)c2n1 | target engagement in cells, inhibitor, chemoproteomics | 20 mM | inhibition | 65.4% |
| O=C(N1CCS(=O)(=O)CC1)N1C[C@H](c2ccc(OC(F)(F)F)cc2)C[C@H](c2nc(C3CC3)no2)C1 | cell-free assay, competition with immobilised ligand | 1 µM | remaining binding | 99% |
| COc1cc2c(N3CCN(C(=O)Nc4ccc(OC(C)C)cc4)CC3)ncnc2cc1OCCCN1CCCCC1 | cell-free assay | 0.5 µM | remaining signal | 101% |
| Cc1sc(C(=O)NC2COC2)cc1-n1cc(NC(=O)Nc2c(F)cccc2Cl)cn1 | enzyme activity, inhibitor | 10 µM | remaining activity | 90.8% |
| CN1CC(Oc2cnc(C#N)cc2-c2ccn3nc(NC(=O)C4CC4)cc3c2)C1 | enzyme activity, inhibitor | 1 µM | inhibition | 8% |
| C[C@H](NC(=O)c1cnc2n1[C@](C)(Cc1ccc(C#N)cc1)C(=O)N2c1cc(Cl)c(F)c(Cl)c1)C(=O)NC1(c2ccccn2)CC1 | cell-free assay, competition with immobilised ligand | 1 µM | remaining binding | 100% |
| C[C@@H]1CCN(C(=O)CC#N)C[C@@H]1N(C)c1ncnc2[nH]ccc12 | cell-free assay, inhibitor | 0.5 µM | remaining signal | 105% |
| C[C@@H]1CN(c2cc(-c3n[nH]c4ccc(OC5(C)CC5)cc34)ncn2)C[C@H](C)O1 | cell-free assay, competition with immobilised ligand | 0.1 µM | remaining binding | 100% |
| CCN(CC)CCNC(=O)c1c(C)[nH]c(/C=C2\C(=O)Nc3ccc(F)cc32)c1C | cell-free assay | 0.5 µM | remaining signal | 104% |
| O=C(Nc1cnn(-c2csc(C(=O)NC3COC3)c2)c1)Nc1c(F)cccc1Cl | enzyme activity, inhibitor | 5 µM | remaining activity | 94.3% |
| COc1cccc2c(NCc3ccccc3)nc(-n3c(N)nc4ccccc43)nc12 | target engagement in cells, inhibitor, chemoproteomics | 20 mM | inhibition | 17.4% |
| CC(C)(O)c1cncc(-c2nc3ccc(F)cc3n2C2CC2)c1 | cell-free assay, competition with immobilised ligand | 1 µM | remaining binding | 100% |
| Oc1ccc(-c2nc(-c3ccncc3)c(-c3ccc(F)cc3)[nH]2)cc1 | cell-free assay | 0.5 µM | remaining signal | 32.8% |
| O=C1NC(c2ccccn2)Sc2ccccc21 (stereo not drawn) | cell-free assay, competition with immobilised ligand | 1 µM | remaining binding | 94% |
| CC/C(=N\NC(=O)NCc1cccc(O)c1)c1ccc(O)c(C)c1O | enzyme activity, inhibitor | 0.1 µM | inhibition | 6.2% |
| O=C1NC(=O)c2cc(Nc3ccc(F)cc3)c(Nc3ccc(F)cc3)cc21 | cell-free assay | 0.5 µM | remaining signal | 90.6% |
| Cc1cc(NC(=O)c2cccc3cc(-c4cccc5[nH]nc(N)c45)ccc23)ccc1F | enzyme activity, inhibitor | 0.1 µM | activity vs control | 98% |
| CC(C)(C)c1nc2c(s1)c1nc(N)ncc1c1ccc(NS(=O)(=O)c3c(F)cccc3F)c(F)c12 | enzyme activity, inhibitor, radiometric | 1 µM | remaining activity | 102% |
